How the values were obtained:
[1] = biological target: T1, 11-beta-hydroxysteroid dehydrogenase 1 (Homo sapiens, UniProt P28845); assay: Inhibition of human 11beta-HSD1 expressed in Escherichia coli
[2] = biological target: T2, 11-beta-hydroxysteroid dehydrogenase type 2 (Homo sapiens, UniProt P80365); assay: Inhibition of human 11beta-HSD2
T2 sequence (P80365 whole entry): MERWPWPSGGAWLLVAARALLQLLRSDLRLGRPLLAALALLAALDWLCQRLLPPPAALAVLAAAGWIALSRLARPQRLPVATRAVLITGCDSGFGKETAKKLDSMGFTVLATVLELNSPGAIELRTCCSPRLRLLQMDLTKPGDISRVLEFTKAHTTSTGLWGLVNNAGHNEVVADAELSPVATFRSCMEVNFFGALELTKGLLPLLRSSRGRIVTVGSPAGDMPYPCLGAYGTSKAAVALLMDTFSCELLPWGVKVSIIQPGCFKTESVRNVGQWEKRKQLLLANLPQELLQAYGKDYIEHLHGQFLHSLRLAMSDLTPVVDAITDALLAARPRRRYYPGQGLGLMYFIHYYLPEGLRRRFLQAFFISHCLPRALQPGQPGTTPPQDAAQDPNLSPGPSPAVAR

[3] = biological target: 11-beta-hydroxysteroid dehydrogenase 1 (Mus musculus, UniProt P50172); assay: Inhibition of mouse 11beta-HSD1 expressed in Escherichia coli
Sequence of 11-beta-hydroxysteroid dehydrogenase 1 (Mus musculus, UniProt P50172) (P50172 whole entry): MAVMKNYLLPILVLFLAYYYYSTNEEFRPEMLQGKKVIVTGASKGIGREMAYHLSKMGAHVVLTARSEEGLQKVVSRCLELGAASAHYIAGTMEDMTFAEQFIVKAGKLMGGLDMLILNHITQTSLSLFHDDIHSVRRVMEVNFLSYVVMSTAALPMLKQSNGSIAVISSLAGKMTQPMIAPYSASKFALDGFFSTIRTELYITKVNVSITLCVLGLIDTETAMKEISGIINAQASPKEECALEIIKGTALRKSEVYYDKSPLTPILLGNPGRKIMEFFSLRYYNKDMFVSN
In short: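 Reductase-direction SPA. Total cortisone was 175 nM, including 75 nM ³H-cortisone, with NADPH cofactor in 50 mM Tris–HCl pH 7.2 and 1 mM EDTA. An NADPH regeneration system (1 mM G-6-P, 1 U/mL G-6-PDH) was included. Final enzyme was 0.015 mg/mL, keeping substrate consumption below 25%. The reaction ran 30 min at room temperature. ³H-cortisol was captured by anti-cortisol mAb and anti-mouse SPA beads, then scintillation-counted. IC50 came from % inhibition versus an uninhibited control, as the mean of two experiments.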

[4] = biological target: T3, 11-beta-hydroxysteroid dehydrogenase type 2 (Mus musculus, UniProt P51661); assay: Inhibition of mouse 11beta-HSD2
T3 sequence (P51661 whole entry): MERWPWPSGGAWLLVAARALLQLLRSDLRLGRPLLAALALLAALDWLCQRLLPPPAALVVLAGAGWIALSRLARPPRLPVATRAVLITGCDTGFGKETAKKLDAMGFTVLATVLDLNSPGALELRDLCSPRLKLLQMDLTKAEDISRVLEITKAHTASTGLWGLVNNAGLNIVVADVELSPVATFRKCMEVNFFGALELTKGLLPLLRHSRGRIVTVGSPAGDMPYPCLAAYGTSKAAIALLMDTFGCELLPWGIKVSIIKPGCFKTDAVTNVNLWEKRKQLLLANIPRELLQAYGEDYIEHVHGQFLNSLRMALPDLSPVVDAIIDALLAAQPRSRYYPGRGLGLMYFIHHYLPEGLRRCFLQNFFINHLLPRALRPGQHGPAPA

[5] = biological target: T1, 11-beta-hydroxysteroid dehydrogenase 1; assay: Inhibition of human 11beta-HSD1 expressed in HEK293 cells; format: cell-based
[6] = Stability in mouse liver microsomes after 30 min; format: ADME, Microsome; details: read-out: Stability
In short: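 Compounds were incubated 30 min with mouse liver microsomes; the result is expressed as % parent remaining.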

[7] = biological target: 11-beta-hydroxysteroid dehydrogenase 1 (Mus musculus) (UniProt P50172); assay: Inhibition of DIO mouse liver 11beta-HSD1 at 30 mg/kg 7 hrs post dose; format: organism-based; parameters: dose 30 mg/kg
Sequence of 11-beta-hydroxysteroid dehydrogenase 1 (Mus musculus) (P50172 whole entry, looked up): as the sequence (P50172 whole entry) above
In short: (§1)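 DIO mice received one oral 30 mpk dose in 1% Tween 80 / 0.2% hydroxypropyl methylcellulose, 3 mice per point. Liver, epididymal fat and brain were excised at 7 or 16 h, weighed, minced in about 5 volumes PBS and given cortisone at 10 final. Incubation was at 37 °C, 5% CO₂: liver 20 min, fat and brain 3 h. Cortisol was read by LC-MS; % inhibition is versus the vehicle group.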

[8] = biological target: 11-beta-hydroxysteroid dehydrogenase 1 (Mus musculus) (UniProt P50172); assay: Inhibition of DIO mouse liver 11beta-HSD1 at 30 mg/kg 16 hrs post dose; format: organism-based; parameters: dose 30 mg/kg; in short: as §1
[9] = biological target: 11-beta-hydroxysteroid dehydrogenase 1 (Mus musculus) (UniProt P50172); assay: Inhibition of DIO mouse brain 11beta-HSD1 at 30 mg/kg 7 hrs post dose; format: organism-based; parameters: dose 30 mg/kg; in short: as §1
[10] = biological target: 11-beta-hydroxysteroid dehydrogenase 1 (Mus musculus) (UniProt P50172); assay: Inhibition of DIO mouse brain 11beta-HSD1 at 30 mg/kg 16 hrs post dose; format: organism-based; parameters: dose 30 mg/kg; in short: as §1
[11] = biological target: 11-beta-hydroxysteroid dehydrogenase 1 (Mus musculus) (UniProt P50172); assay: Inhibition of DIO mouse adipose tissue 11beta-HSD1 at 30 mg/kg 7 hrs post dose; format: organism-based; parameters: dose 30 mg/kg; in short: as §1
[12] = biological target: 11-beta-hydroxysteroid dehydrogenase 1 (Mus musculus) (UniProt P50172); assay: Inhibition of DIO mouse adipose tissue 11beta-HSD1 at 30 mg/kg 16 hrs post dose; format: organism-based; parameters: dose 30 mg/kg; in short: as §1
[13] = Plasma clearance in mouse at 10 mg/kg; format: ADME, organism-based; parameters: dose 10 mg/kg
In short: (§2)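 Mouse PK: single 10 mg/kg doses given intravenously and orally; the parameters were calculated from these dosings.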

[14] = Half life in mouse plasma at 10 mg/kg; format: ADME, organism-based; parameters: dose 10 mg/kg; in short: as §2
[15] = Bioavailability in mouse plasma at 10 mg/kg; format: ADME, organism-based; in short: as §2

T1 sequence (P28845 whole entry): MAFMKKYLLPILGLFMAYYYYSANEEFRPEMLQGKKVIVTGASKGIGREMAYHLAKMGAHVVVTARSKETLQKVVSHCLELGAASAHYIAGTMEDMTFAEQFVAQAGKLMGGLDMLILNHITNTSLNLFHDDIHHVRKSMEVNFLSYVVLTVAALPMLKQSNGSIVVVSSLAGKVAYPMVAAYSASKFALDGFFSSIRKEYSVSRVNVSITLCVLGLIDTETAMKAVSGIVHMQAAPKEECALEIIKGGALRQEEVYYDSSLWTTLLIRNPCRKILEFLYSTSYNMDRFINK

IC50 [1] | IC50 [2] | IC50 [3] | IC50 [4] | IC50 [5] | remaining at 0.5 h [6] | inhibition [7] | inhibition [8] | inhibition [9] | inhibition [10] | inhibition [11] | inhibition [12] | clearance [13] | half-life [14] | bioavailability [15] | Compound
5 nM | > 100000 nM | 11 nM | > 100000 nM | 38 nM | 83% |  |  |  |  |  |  |  |  |  | CC(C)(Oc1ccc(-n2cccn2)cn1)C(=O)N[C@H]1C2C[C@@H]3C[C@H]1C[C@@](CC(N)=O)(C2)C3
44 nM | > 100000 nM | 51 nM | > 100000 nM | 444 nM | 89% |  |  |  |  |  |  |  |  |  | CC(C)(Oc1ccc(N2CCOCC2)cn1)C(=O)N[C@H]1C2C[C@@H]3C[C@H]1C[C@@](CC(N)=O)(C2)C3
 |  | 74 nM | 28000 nM |  | 78% | 99% | 93% | 67% | 18% | 50% | 23% | 13.3 mL/min/kg | 2.6 h | 86.3% | CC(C)(Oc1ccc(Cl)cc1)C(=O)N[C@H]1C2C[C@@H]3C[C@H]1C[C@@](CCC(=O)O)(C2)C3
185 nM | > 100000 nM | 519 nM | > 100000 nM | > 10000 nM |  |  |  |  |  |  |  |  |  |  | CN1CCN(c2ccc(OC(C)(C)C(=O)N[C@H]3C4C[C@@H]5C[C@H]3C[C@@](CC(N)=O)(C4)C5)nc2)CC1
 |  | 53 nM |  |  | 41% |  |  |  |  |  |  |  |  |  | CC(C)(Oc1ccc(Cl)cc1)C(=O)N[C@H]1C2C[C@@H]3C[C@H]1C[C@@](c1nnc(N)[nH]1)(C2)C3
 |  | 26 nM | > 100000 nM |  | 64% | 89% | 84% | 85% | 79% | 92% | 67% | 76.7 mL/min/kg | 0.4 h | 61.6% | CC(C)(Oc1ccc(Cl)cc1)C(=O)N[C@H]1C2C[C@@H]3C[C@H]1C[C@@](/C(N)=N/O)(C2)C3
 |  | 92 nM | 20700 nM |  | 94% | 40% | 0% |  |  | 70% | 35% | 3.33 mL/min/kg | 2 h | 96.1% | CC(C)(Oc1ccc(Cl)cc1)C(=O)N[C@H]1C2C[C@@H]3C[C@H]1C[C@@](CC(=O)O)(C2)C3
146 nM | > 100000 nM | 205 nM | 50000 nM | 306 nM | 25% |  |  |  |  |  |  |  |  |  | CC(C)(Oc1ccc(Cl)cc1)C(=O)N[C@H]1C2C[C@@H]3C[C@H]1C[C@@](c1nc(C#N)c(N)o1)(C2)C3
 |  | 101 nM | 100000 nM |  |  |  |  |  |  |  |  |  |  |  | CC(C)(Oc1ccc(Cl)cc1)C(=O)N[C@H]1C2C[C@@H]3C[C@H]1C[C@@](c1noc(=O)[nH]1)(C2)C3
14 nM | > 100000 nM | 65 nM | 15000 nM | 165 nM | 100% |  |  |  |  |  |  |  |  |  | CC(C)(C(=O)N[C@H]1C2C[C@@H]3C[C@H]1C[C@@](CC(N)=O)(C2)C3)c1ccc(C#N)cn1
 |  | 4 nM | > 100000 nM |  | 87% | 57% | 0% |  |  | 47% | 23% |  |  |  | CC(C)(Oc1ccc(Br)cn1)C(=O)N[C@H]1C2C[C@@H]3C[C@H]1C[C@@](CC(N)=O)(C2)C3
29 nM | > 100000 nM | 310 nM | > 100000 nM | 246 nM | 83% |  |  |  |  |  |  |  |  |  | CNc1ccc(C(C)(C)C(=O)N[C@H]2C3C[C@@H]4C[C@H]2C[C@@](CC(N)=O)(C3)C4)cn1
41 nM | > 100000 nM | 87 nM | 7000 nM | 119 nM | 79% | 62% | 37% | 11% | 9% | 17% | 20% | 20 mL/min/kg | 2.3 h | 39.7% | CC(C)(Oc1ccc(Cl)cc1)C(=O)N[C@H]1C2C[C@@H]3C[C@H]1C[C@@](Cc1nnn[nH]1)(C2)C3
 |  | 11 nM |  |  | 3% |  |  |  |  |  |  |  |  |  | CC(C)(Oc1ccc(Cl)cc1)C(=O)N[C@H]1C2C[C@@H]3C[C@H]1C[C@@](c1ncc[nH]1)(C2)C3
 |  | 71 nM |  |  | 30% |  |  |  |  |  |  |  |  |  | CC(C)(Oc1ccc(Cl)cc1)C(=O)N[C@H]1C2C[C@@H]3C[C@H]1C[C@@](c1ccno1)(C2)C3

From ChEMBL document CHEMBL1137283, “Synthesis and biological evaluation of heterocycle containing adamantane 11beta-HSD1 inhibitors” (Bioorg Med Chem Lett, 2006)
